The values that follow come from ChEMBL document CHEMBL1240384, “Inhibition of Porphyromonas gingivalis biofilm by oxantel” (2010).

SMILES strings stand for the structures. ≈ marks a conversion by molar mass, not a printed value. Where “and” joins values, the source holds several entries; their conditions need not be identical. Equal values may be shown once. Calls of active or inactive are those of the source. The rule behind the calls is not given here.

Holding throughout (format): functional
Assay [1] deals with Porphyromonas gingivalis. Put plainly: Antimicrobial activity against Porphyromonas gingivalis assessed as surface area/biovolume ratio at 12.5 uM after 18 hrs. The essentials: (§1)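 Three-channel flow cell inoculated with 1 ml of exponential ATCC 33277 culture at 5 × 10^8 cells/ml, left 1 h, then fed 0.2 ml/min of 5×-diluted supplemented brain heart infusion. At 18 h, 1 ml of 12.5 or 125 μM compound in sterile water (water control) was injected per channel for 30 min, followed by a 10 min medium wash. BacLight in situ, CLSM (63×, 2 μm sections, 488/568 nm), five random images per replicate, COMSTAT analysis; mean ± SD of three biological replicates.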

For assay [2], the system named is Porphyromonas gingivalis. The experiment in a line: Antimicrobial activity against Porphyromonas gingivalis assessed as reduction in thickness of biofilm at 12.5 uM after 18 hrs. Summed up: as §1
Assay [3] relates to Porphyromonas gingivalis. Put plainly: Antimicrobial activity against Porphyromonas gingivalis assessed as reduction in surface area of substratum occupied by cells at 12.5 uM after 18 hrs. Details: scale not given: the % may be the effect or the level left. The essentials:
as §1

Assay [4] has as its system Porphyromonas gingivalis. The experiment in a line: Antimicrobial activity against Porphyromonas gingivalis assessed as reduction in average number of microcolonies at 12.5 uM after 18 hrs. The essentials:
as §1

Assay [5] deals with Porphyromonas gingivalis. Put plainly: Antimicrobial activity against Porphyromonas gingivalis assessed as reduction in biovolume at 12.5 uM after 18 hrs. The essentials:
as §1

The test system of assay [6] is Porphyromonas gingivalis. Put plainly: Antimicrobial activity against Porphyromonas gingivalis assessed as reduction in average number of microcolony area at 12.5 uM after 18 hrs. The essentials: as §1
Assay [7] deals with Porphyromonas gingivalis. Put plainly: Antimicrobial activity against Porphyromonas gingivalis W50. Summed up:
(§2)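 Planktonic growth of P. gingivalis ATCC 33277 (fimbriated) and W50 (afimbriated) in 96-well plates, starting inoculum ~5.0 × 10^7 CFU per well. MIC determined, and mean generation time measured with DMSO alone or with drug at 31.25 and 62.5 μM. MGT differences were tested at P < 0.05.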

Assay [8] has as its system Porphyromonas gingivalis. The experiment in a line: Antimicrobial activity against Porphyromonas gingivalis W50 assessed as mean generation time at 62.5 uM. The essentials:
as §2

In assay [9] the test system is Porphyromonas gingivalis. Put plainly: Antimicrobial activity against Porphyromonas gingivalis W50 assessed as mean generation time at 31.25 uM. The essentials: as §2
The subject of assay [10] is Porphyromonas gingivalis. The experiment in a line: Antimicrobial activity against Porphyromonas gingivalis ATCC 33277 assessed as reduction of biofilm formation at 0.1 uM after 24 hrs. Summed up:
(§3)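 Static 96-well biofilm model with P. gingivalis ATCC 33277, grown 24 h with drug. Biofilm mass was quantified by crystal violet. Results are means of 12 replicates, compared with untreated and DMSO controls by one-way ANOVA with Scheffe multiple comparison.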

The subject of assay [11] is Porphyromonas gingivalis. Put plainly: Antimicrobial activity against Porphyromonas gingivalis ATCC 33277 assessed as reduction of biofilm formation at 125 uM after 24 hrs. The essentials: as §3
In assay [12] the test system is Porphyromonas gingivalis. The experiment in a line: Antimicrobial activity against Porphyromonas gingivalis ATCC 33277 assessed as thickness of biofilm at 125 uM after 18 hrs by confocal laser scanning microscopy. Summed up: as §1
The subject of assay [13] is Porphyromonas gingivalis. Put plainly: Antimicrobial activity against Porphyromonas gingivalis ATCC 33277 assessed as mean generation time at 31.25 uM. Summed up: as §2
In assay [14] the test system is Porphyromonas gingivalis. Put plainly: Antimicrobial activity against Porphyromonas gingivalis ATCC 33277 assessed as reduction of biofilm formation after 24 hrs. The essentials:
as §3

Assay [15] relates to Porphyromonas gingivalis. The experiment in a line: Antimicrobial activity against Porphyromonas gingivalis ATCC 33277 assessed as mean generation time at 62.5 uM. The essentials:
as §2

For assay [16], the system named is Porphyromonas gingivalis. Put plainly: Antimicrobial activity against Porphyromonas gingivalis ATCC 33277 assessed as thickness of biofilm at 12.5 uM after 18 hrs by confocal laser scanning microscopy. Summed up:
as §1

The test system of assay [17] is Porphyromonas gingivalis. Put plainly: Antimicrobial activity against Porphyromonas gingivalis assessed as reduction in surface area of substratum occupied by cells at 125 uM after 18 hrs. Details: scale not given: the % may be the effect or the level left. The essentials:
as §1

Assay [18] has as its system Porphyromonas gingivalis. Put plainly: Antimicrobial activity against Porphyromonas gingivalis ATCC 33277. The essentials:
as §2

Take `Cc1ncc([N+](=O)[O-])n1CCO` [METRONIDAZOLE]: the Activity in the assay on Porphyromonas gingivalis [1] turned out to be 1.63 µm2/µm3; in the assay on Porphyromonas gingivalis [2], 2.17 µm; in the assay on Porphyromonas gingivalis [3] it was 27.4%; in the assay on Porphyromonas gingivalis [4], 23.7 count; in the assay on Porphyromonas gingivalis [5], 2.19 µm3/µm2; in the assay with Porphyromonas gingivalis [6], 102 µm2.

`Cc1ccsc1/C=C/C1=NCCCN1C` [MORANTEL] had an MIC against Porphyromonas gingivalis [7] of 2800 µM (≈ 617 µg/mL). Also, the Activity in the assay with Porphyromonas gingivalis [8] amounted to 11.3 h; in the assay with Porphyromonas gingivalis [9], 11 h.

With `CN1CCCN=C1/C=C/c1cccc(O)c1` [OXANTEL], the result with Porphyromonas gingivalis [10], in the assay with Porphyromonas gingivalis [11], in the assay with Porphyromonas gingivalis [12] and in the assay with Porphyromonas gingivalis [16] was Active. The Activity with Porphyromonas gingivalis [1] was 2.31 µm2/µm3; in the assay on Porphyromonas gingivalis [2], 0.83 µm; in the assay on Porphyromonas gingivalis [3] it was 33.2%; in the assay on Porphyromonas gingivalis [4], 18.3 count; in the assay with Porphyromonas gingivalis [13] it was 10 h; with Porphyromonas gingivalis [14], “Dose-dependent effect”. The Activity was 1.44 µm3/µm2 in the assay on Porphyromonas gingivalis [5]; 24 h in the assay on Porphyromonas gingivalis [15]; 23.8% and 27% in the assay on Porphyromonas gingivalis [17]; 23.8 h with Porphyromonas gingivalis [8]; 19.2 h in the assay with Porphyromonas gingivalis [9]; 124 µm2 in the assay with Porphyromonas gingivalis [6]. In addition, the MIC against Porphyromonas gingivalis [7] was 112 µM (≈ 24.2 µg/mL); against Porphyromonas gingivalis [18] it was 125 µM (≈ 27 µg/mL).

`c1ccc2[nH]c(-c3cscn3)nc2c1` [THIABENDAZOLE] gave an MIC in the assay with Porphyromonas gingivalis [7] above 3000 µM. For the same compound, the figures for the Activity with Porphyromonas gingivalis [8] and in the assay with Porphyromonas gingivalis [9] were 6.2 h and 6.8 h, respectively.
